MrgX1 ag: agonists of human MrgX1 receptor, primary screen, HEK293 cells, Fluo-4 calcium flux; AID 588627, 2011; B-score at 10 µM; Fluo-4 calcium fluorescence, agonist mode; active compounds read high; Mas-related G-protein coupled receptor member X1 (Homo sapiens), Q96LB2; hit rate 0.44% among 310,000;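 active = calcium response B-score plate-corrected fluorescence ratio at least 3 library SD, with starting fluorescence B-score inside 5 SD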
Target sequence (Q96LB2 whole entry, looked up): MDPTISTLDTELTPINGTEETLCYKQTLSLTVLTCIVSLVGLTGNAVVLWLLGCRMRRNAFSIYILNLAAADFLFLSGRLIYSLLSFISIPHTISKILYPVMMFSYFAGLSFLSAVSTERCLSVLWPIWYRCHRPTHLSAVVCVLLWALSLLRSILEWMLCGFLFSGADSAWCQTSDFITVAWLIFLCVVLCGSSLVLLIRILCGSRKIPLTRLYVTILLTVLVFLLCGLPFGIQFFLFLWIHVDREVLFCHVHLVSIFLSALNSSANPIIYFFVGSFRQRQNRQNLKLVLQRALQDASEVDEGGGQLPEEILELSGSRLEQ
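Test system: HEK293 cells stably expressing human MrgX1 receptor; amount: 15,000 cells per well; doses: compound delivered in addition one of three; times: overnight plating before 1 h dye loading; detection: Fluo-4 NW calcium-flux fluorescence, kinetic read; read-out basis: B-scored fluorescence response ratio; controls: positive and negative controls per plate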
MrgX1 antag: antagonists of human MrgX1 receptor, primary screen, HEK293 cells, Fluo-4 calcium flux; Mas-related G-protein coupled receptor member X1 (Homo sapiens), Q96LB2; BAM8-22 antagonism; active compounds read low; B-score at 10 µM; hit rate 1.3% among 310,000; AID 588676, 2011;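 active = calcium-response B-score plate-corrected more than 3 library SD below zero, starting fluorescence within 5 deviations, no agonist response on first addition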;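 note: peak minus trough fluorescence over baseline after final BAM8-22 challenge near maximal dose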
MrgX1 allo act: positive allosteric modulators of MrgX1, primary screen, HEK293 cells, Fluo-4 calcium flux | Mas-related G-protein coupled receptor member X1 (Homo sapiens), Q96LB2 | FDSS; active compounds read high | B-score at 10 µM | hit rate 0.63% among 310,000;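 active = plate-corrected calcium response at least 3 library SD above typical, normal starting fluorescence, not activating the receptor alone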;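 note: compound read alongside a low EC10 to EC30 dose of BAM8-22 agonist; peak minus trough fluorescence over baseline measured at the second addition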
RGS4 inh: RGS4 inhibitors, primary screen, cell-based, HEK293 M3R inducible RGS4, calcium flux. Regulator of G-protein signaling 4 (Homo sapiens), P49798. Fluo-4 calcium flux; active compounds read high; triggered by carbachol at its EC20. B-score at 10 µM. hit rate 0.45% among 310,000. AID 463165, 2010;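 active = B-score, a plate-corrected calcium signal, over three deviations above library mean, with baseline fluorescence within five deviations of library mean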;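 note: RGS4 expression induced by doxycycline in cells with stable M3 receptor; B-score is computed from the integrated fluorescence ratio over baseline after carbachol; higher B-score means a larger calcium signal and so more RGS4 inhibition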
Target sequence (P49798 whole entry, looked up): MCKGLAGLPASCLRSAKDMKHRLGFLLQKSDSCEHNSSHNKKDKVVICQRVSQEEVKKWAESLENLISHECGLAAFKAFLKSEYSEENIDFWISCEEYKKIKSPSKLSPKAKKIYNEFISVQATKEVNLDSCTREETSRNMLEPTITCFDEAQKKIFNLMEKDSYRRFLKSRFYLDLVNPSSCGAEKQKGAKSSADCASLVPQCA
RGS4 pot: RGS4 potentiators or activators, primary screen, cell-based, HEK293 M3R inducible RGS4, calcium flux; hit rate 0.92% among 310,000; carbachol calcium flux Fluo4; active compounds read low; B-score at 10 µM;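 active = B-score of the integrated calcium signal more than 4 SD below the library mean, with starting fluorescence not abnormally high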;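 note: negative B-score means reduced calcium response which marks RGS4 activation or potentiation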
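test system = M3R-expressing HEK293 line, RGS4 induced by doxycycline | probe or stimulus = carbachol at ECmax as muscarinic agonist stimulus | timing = dye loading 30 min 37 °C, buffer rest 30 min RT | signal = calcium dye Fluo4 fluorescence | evaluation = B score from integrated fluorescence ratio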
MrgX1 PAM conf: MrgX1 positive allosteric modulators, duplicate retest, confirmation, HEK293 cells, Fluo-4 calcium flux; Fluo-4 calcium fluorescence, FDSS; shares compounds with MrgX1 allo act; hit rate 13% among 1,200; AID 602413, 2012; activation (ratio percentage), % at 10 µM;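 active = ratio at least 3 SD above the weak peptide control, stable starting fluorescence, no direct agonism earlier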;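 note: compound followed by low BAM8-22 agonist challenge near EC20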
HEK293 Ca flux: nonspecific calcium signal in parental HEK293, confirmation, counter-screen for MrgX1 antagonist project, parental HEK293 cells, Fluo-4 calcium flux; shares compounds with MrgX1 antag; fluorescence ratio F(max-min)/F0 at 10 µM; hit rate 2% among 4,000; Fluo-4 calcium fluorescence, FDSS;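 active = duplicate-averaged calcium fluorescence ratio at least three times the standard deviation of buffer wells, a nonspecific response in parental cells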
HEK293 Ca counter: calcium response in parental HEK293 cells, primary screen, counter-screen for MrgX1 allosteric activator project, cell-based, Fluo-4 calcium flux, duplicate; shares compounds with MrgX1 antag; Fluo-4 fluorescence ratio; active compounds read high; fluorescence ratio F(max-min)/F0 at 10 µM; hit rate 0.4% among 4,000; AID 624114, 2012;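 active = calcium fluorescence ratio, averaged over duplicates, at least 3 SD of the buffer-well ratio, meaning a nonspecific response in receptor-free cells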;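 note: untransfected parental HEK293 lacking MrgX1 used as counterscreen for MrgX1 allosteric activators; fluorescence change taken during the second addition on a kinetic imager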
HEK293 Ca cntr2: calcium response in parental HEK293 cells, primary screen, counter-screen for MrgX1 agonist project, cell-based, Fluo-4 calcium flux, duplicate, agonist mode | shares compounds with MrgX1 antag | AID 624115, 2012 | fluorescence ratio F(max-min)/F0 at 10 µM | hit rate 8.7% among 4,000 | Fluo-4 calcium fluorescence (FDSS); active compounds read high;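 active = calcium fluorescence ratio at least three times the spread of buffer wells, meaning a non-specific response in parental cells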
An asterisk follows results filed as active; i = inactive; · = no result given. Only some compounds are listed: those with a hit (about 3.5% of all), similar ones and a draw of the others.

SMILES	MrgX1 ag	MrgX1 antag	MrgX1 allo act	RGS4 inh	RGS4 pot	MrgX1 PAM conf	HEK293 Ca flux	HEK293 Ca counter	HEK293 Ca cntr2
Cc1nc2ccccc2cc1OCc1ccccc1	i	i	6.56*	i	i	i	i	i	i
CC1CC(C)CN(S(=O)(=O)N2CCCC(C(=O)NCCc3ccccc3)C2)C1 (stereo unspecified)	i	i	i	i	i	·	·	·	·
Nn1c(-c2ccccc2)cc(-c2ccccc2)cc1=O	i	i	i	i	i	·	·	·	·
COc1cc(C(C)=O)ccc1OCc1cc(C(=O)N2CCSCC2)no1	i	i	i	i	i	·	·	·	·
Cc1ccc(NC2=C(Cl)C(=O)OC2OC(=O)c2ccc(C)cc2)cc1 (stereo unspecified)	i	i	8.58*	i	i	i	i	i	i
Cc1ccc(C(C)C)c(OCC(=O)Nc2ccc3c(c2)nc(CCN2CCCCC2)n3C)c1	i	i	i	i	i	·	·	·	·
Cc1ccc(S(=O)(=O)N(C)C)cc1NC(=S)N1CCc2ccccc21	i	i	11.4*	i	i	i	i	i	i
N#CC1=C(N)Oc2c(ccc3ccccc23)C1c1ccsc1 (stereo unspecified)	i	i	13.8*	i	i	i	i	i	i
CN(C)CCCN1c2ccccc2CCc2ccccc21	i	i	i	·	·	·	·	·	·
CCOC(=O)C(=O)Nc1cc(Cl)ccc1C	i	i	i	i	i	·	·	·	·
O=C(CC1C(=O)NCCN1Cc1ccccc1C(F)(F)F)NC1CCCCCC1 (stereo unspecified)	i	i	i	i	i	·	·	·	·
COC1Cc2ccccc2N(C(=O)N2CCN(CCO)CC2)c2ccccc21 (stereo unspecified)	i	i	16*	i	i	i	i	i	i
Cc1ccc(NC(=O)c2nc[nH]c2C(=O)N2CCC(C)CC2)cc1	i	i	9.07*	i	i	i	i	i	i
N#Cc1c(Cl)nsc1NC(=O)c1ccccc1	i	i	i	i	i	·	·	·	·
COC(=O)c1ccc(Nc2ccc3nonc3c2[N+](=O)[O-])cc1	i	i	i	i	i	·	·	·	·
Cc1cc(Cl)ccc1OCC(=O)N1C(C)CCCC1C (stereo unspecified)	i	i	12*	i	i	i	i	i	i
COc1ccccc1NC(=O)NCc1nc(-c2ccc(C(F)(F)F)cc2)no1	i	i	i	i	i	·	·	·	·
CC(C)c1ccc(C(N)=S)cc1	i	i	14.2*	i	i	i	i	i	i
COc1ccc(CNC(=O)COC(=O)c2ccccn2)cc1	i	i	i	i	i	·	·	·	·
O=c1c2ccccc2nc(/C=C/c2ccccc2)n1CCCO	i	i	11.2*	i	i	i	i	i	i

Assay outcomes deposited in PubChem by Johns Hopkins Ion Channel Center.
